# Screening results from PubChem.
# MC4R ag barr = MC4R agonists recruiting beta-arrestin, primary screen, cell-based, luminescence, agonist arm of biased-ligand search | AID 540308, 2011 | 0.98% of 360,000 active | activation, % at 8.9 µM | Melanocortin receptor 4 (Homo sapiens), P32245 | U2OS MC4R beta-arrestin complementation; percent of melanotan II response, DMSO zero;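 active = activation above a per-plate cutoff, the mean activation of sample wells on that plate plus 3 SD, cut at about 8% in these data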
# Target sequence (P32245 whole entry, looked up): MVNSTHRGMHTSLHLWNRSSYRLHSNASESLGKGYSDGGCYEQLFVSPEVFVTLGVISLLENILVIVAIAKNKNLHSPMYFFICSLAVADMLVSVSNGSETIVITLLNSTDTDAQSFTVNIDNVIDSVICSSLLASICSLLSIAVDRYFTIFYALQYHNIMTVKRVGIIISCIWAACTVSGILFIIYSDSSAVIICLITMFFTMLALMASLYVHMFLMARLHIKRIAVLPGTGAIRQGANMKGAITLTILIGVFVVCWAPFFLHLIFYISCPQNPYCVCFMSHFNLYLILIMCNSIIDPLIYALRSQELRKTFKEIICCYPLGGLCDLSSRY
# MsrA inh = bovine MsrA enzyme inhibitors, primary screen, biochemical, absorbance, HTS | inhibition, % at 15.5 µM | AID 651718, 2012 | 0.75% of 360,000 active | Methionine sulfoxide reductase A (Bos taurus) | purified bovine MsrA, absorbance read-out; in the data active = inhibition above about 4.5%;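 also: 0% = vehicle wells with enzyme and 100% = reference inhibitor wells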
# bovine MsrA act = bovine MsrA enzyme activators, primary screen, biochemical, absorbance, HTS; purified bovine MsrA, absorbance read-out; activation, % at 10.6 µM; 0.3% of 360,000 active; AID 602163, 2012; in the data active = activation above about 7.5%;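 also: 0% = vehicle and 100% = reference activator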
# MC4R antag cAMP = MC4R antagonists of cAMP signaling, primary screen, cell-based, TR-FRET, antagonist arm of biased-ligand search; Melanocortin receptor 4 (Homo sapiens), P32245; MC4R-expressing cells, MTII-stimulated cAMP, LANCE TR-FRET; inhibition, % at 6.5 µM; 0.48% of 360,000 active; AID 540295, 2011;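 active = inhibition above its plate's cutoff, the mean of tested wells on that plate plus 3 SD, cut at about 29% in these data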;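 also: 0% = Melanotan II alone and 100% = Melanotan II plus saturating MCL0020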
#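 Assay system: U2OS cells stably expressing human melanocortin 4 receptor (MC4R) / Dosing: 6.5 µM / Timing: compound 30 min, challenge 1 h, detection 1 h / Measured by: Eu-cAMP/anti-cAMP TR-FRET, emission 671 nm / Replicates: singlicate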
# cAMP nonselect = nonselective cAMP signaling inhibitors, parental cells, counter-screen for MC4R biased antagonist project, cell-based, TR-FRET, U2OS, forskolin, triplicate; shares compounds with MC4R antag cAMP; LANCE TR-FRET; inhibition, % at 6.5 µM; 26% of 1,600 active;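 active = mean inhibition over triplicates above the low-control well mean plus 3 SD, set per campaign, cut at about 13% in these data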;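 also: signal is single emission at 671 nm which falls as cellular cAMP rises; 0% = forskolin-stimulated wells and 100% = buffer without forskolin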
# MC4R cAMP antag = MC4R cAMP antagonists, retest, confirmation, cell-based, TR-FRET; shares compounds with MC4R antag cAMP; MC4R-expressing cells, MTII-stimulated cAMP; inhibition, % at 6.5 µM; 27% of 1,600 active; in the data active = inhibition above about 29%;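 also: 0% = agonist stimulated wells alone and 100% = agonist stimulated wells plus saturating reference antagonist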
# * marks the source's active call; other numbers are inactive results; / = not tested or not shown. Shown are actives, neighbours in structure and some others; about 2.3% of the full set was active somewhere.
SMILES,MC4R ag barr,MsrA inh,bovine MsrA act,MC4R antag cAMP,cAMP nonselect,MC4R cAMP antag
Cc1ccc(S(=O)(=O)NCC(=O)OC(C)C(=O)Nc2ncc(Cl)cc2Cl)cc1 (stereo not drawn),-2,2,-1,31*,14*,27
COc1cccc(/C=N/NC(=O)CN(CCc2ccccc2)S(=O)(=O)c2ccc(NC(C)=O)cc2)c1,-2,0,2,7,/,/
N#Cc1cccc(C(c2nnnn2CCc2ccccc2)N2CCN(C3CCCCC3)CC2)c1 (stereo not drawn),2,0,0,29*,3,3
CCc1cc2cccc(C)c2nc1SCC(=O)NC1CCCC1,-1,-1,-2,6,/,/
O=C(O)c1cccc2c1-c1ccc([N+](=O)[O-])cc1C2=O,-1,3,-1,1,/,/
O=C(CNC(=O)C(c1ccccc1)c1ccccc1)OCc1ccccc1,0,0,-1,30*,13,19
Oc1oc(-c2ccccc2)nc1/C=N/c1ccccn1,3,2,-16,-5,/,/
COC(=O)c1ccc2c(=O)n(Cc3ccc(C(=O)NCCCN4CCC(C)CC4)cc3)c(=S)[nH]c2c1,2,0,-13,4,/,/
Nc1ccc(C2(c3ccc(N)cc3)C(=O)Nc3ccccc32)cc1,8,1,-1,1,/,/
O=C(CSc1c2c(nc3cc(Cl)ccc13)CCCC2)NCCN1CCOCC1,-3,0,-5,30*,3,24
O=C(Cn1ncc(Cl)c(Cl)c1=O)NC1CCCCC1,-1,0,-2,47*,29*,72*
CCCCNc1c(-c2ccc(OC)c(Sc3ccc(OC)cc3)c2)nc2ccccn12,5,/,-3,46*,7,28
COc1ccc(NC(=O)c2ccccc2-c2ccc(C(F)(F)F)cc2)cc1S(=O)(=O)N1CCOCC1,-1,-1,-4,1,/,/
COc1ccc(OC)c(C2C(C(=O)Nc3nc4ccccc4s3)=C(C)NC3=C2C(=O)CCC3)c1 (stereo not drawn),-3,0,-3,33*,7,43*
COc1ccc(OC)c(NC(=O)c2cc(-c3cc(C)c(C)cc3O)n[nH]2)c1,7,1,1,-3,/,/
Cc1ccc(C)n1-c1ccc(-c2nnc3n2CCCCC3)s1,0,1,0,39*,17*,33*
Cc1ccc(NC2=C(CC(=O)O)C(c3ccccc3)N(c3ccc(C)cc3)C2=O)cc1 (stereo not drawn),3,0,0,31*,-4,3
CC(=O)CSc1nc(-c2cccs2)c(C#N)c(=O)[nH]1,1,2,-7,46*,36*,60*
O=C(CCC1CCCC1)Nc1cccc(Cc2ccncc2)c1,1,1,-2,33*,-3,-14
COc1cc(C[C@H](C)[C@H](C)Cc2ccc3c(c2)OCO3)ccc1O,3,/,16*,2,/,/
CC(=O)Nc1cccc(NC(=O)CCCC2CCCCC2)c1,-1,0,-3,6,/,/
CC1=NN(c2ccccc2)C(=O)/C1=C\c1cn(-c2ccccc2)nc1C,3,2,-1,28*,5,6
Cc1ccsc1C(=O)N(Cc1nnc(-c2ccccc2Cl)o1)C1CC1,-2,0,-3,-1,/,/
O=C(c1ccco1)N1CCN(c2ncnc3scc(-c4ccc(Cl)cc4)c23)CC1,4,-2,-2,31*,-3,6
O=C(Cc1ccc(Cl)cc1)c1c[nH]c(C(=O)NCc2cccnc2)c1,-2,1,-1,32*,2,1
c1ccc(-c2noc(CN3CCCC(OCc4ccccn4)C3)n2)cc1 (stereo not drawn),0,0,-1,31*,1,5
Nc1nc(N)nc(-c2cccc(Br)c2)n1,0,1,-11,-7,/,/
